Experimental data of several laboratories.
Each line is one published result; the experiments were not run side by side.
Target: Ephrin type-A receptor 8 (EPHA8, Homo sapiens, UniProt P29322)
One construct used (P29322 1-1005): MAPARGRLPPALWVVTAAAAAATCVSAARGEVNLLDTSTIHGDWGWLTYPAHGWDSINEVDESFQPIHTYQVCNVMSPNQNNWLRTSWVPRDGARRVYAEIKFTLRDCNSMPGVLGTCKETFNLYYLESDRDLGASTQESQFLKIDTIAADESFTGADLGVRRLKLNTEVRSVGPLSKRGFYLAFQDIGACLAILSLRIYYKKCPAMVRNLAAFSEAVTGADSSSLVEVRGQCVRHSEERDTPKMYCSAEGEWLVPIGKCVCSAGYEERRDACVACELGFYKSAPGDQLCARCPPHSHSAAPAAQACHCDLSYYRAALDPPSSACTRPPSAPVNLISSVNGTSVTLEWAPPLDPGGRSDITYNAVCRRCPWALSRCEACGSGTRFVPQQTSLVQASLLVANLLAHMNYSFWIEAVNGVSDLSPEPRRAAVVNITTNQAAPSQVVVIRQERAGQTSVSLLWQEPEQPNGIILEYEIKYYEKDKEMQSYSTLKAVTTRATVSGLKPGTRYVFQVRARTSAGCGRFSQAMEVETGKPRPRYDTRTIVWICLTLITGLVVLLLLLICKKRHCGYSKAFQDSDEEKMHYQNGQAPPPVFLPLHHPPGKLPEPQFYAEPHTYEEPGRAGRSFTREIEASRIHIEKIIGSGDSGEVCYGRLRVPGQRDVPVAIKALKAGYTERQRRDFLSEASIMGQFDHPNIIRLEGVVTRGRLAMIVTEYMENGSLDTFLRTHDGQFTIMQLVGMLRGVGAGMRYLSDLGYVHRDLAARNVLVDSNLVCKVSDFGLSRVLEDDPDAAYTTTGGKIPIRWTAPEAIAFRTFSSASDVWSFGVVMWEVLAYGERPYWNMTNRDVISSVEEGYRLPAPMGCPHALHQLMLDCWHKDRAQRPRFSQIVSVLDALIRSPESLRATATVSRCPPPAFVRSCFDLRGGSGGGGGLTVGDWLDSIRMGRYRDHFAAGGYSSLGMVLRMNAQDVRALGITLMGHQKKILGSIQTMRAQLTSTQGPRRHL

With `CNC(=O)c1ccc(Nc2ncc(C(F)(F)F)c(NCc3nccnc3N(C)S(C)(=O)=O)n2)cc1` the remaining binding was 87% (cell-free assay, competition with immobilised ligand; 0.1 µM).
`Nc1ncnc2occ(-c3ccc(NC(=O)Nc4cc(C(F)(F)F)ccc4F)cc3)c12` has a remaining signal of 0% (cell-free assay; 20 µM).
For `CO[C@H]1CC[C@H](CNc2ccc(S(=O)(=O)NC(=O)c3ccc(N4CCN(CC5=C(c6ccc(Cl)cc6)CC(C)(C)CC5)CC4)cc3Oc3cnc4[nH]ccc4c3)cc2[N+](=O)[O-])CC1`, the remaining binding was 84% (cell-free assay, competition with immobilised ligand; 1 µM).
With `Cc1cc(NC(=O)c2cccc3cc(-c4cccc5[nH]nc(N)c45)ccc23)ccc1F` the activity vs control was 97% (enzyme activity, inhibitor; 0.1 µM).
`COc1cc(-c2cc(-c3ccc(N4CCNCC4)cc3)cnc2C)cc(OC)c1OC` gave an inhibition of 10% (enzyme activity, inhibitor; 1 µM).
`Cc1sc(C(=O)NC2COC2)cc1-n1cc(NC(=O)Nc2c(F)cccc2Cl)cn1` has a remaining activity of 91.7% (enzyme activity, inhibitor; 10 µM).
For `Cc1ccc(Nc2nccc(N(C)c3ccc4c(C)n(C)nc4c3)n2)cc1S(N)(=O)=O`, the inhibition was 81% (enzyme activity, inhibitor; 10 µM).
The remaining binding of `O=C1CCc2cc(Nc3cc(OC4CCOCC4)c([N+](=O)[O-])cc3Cl)ccc2N1` is reported as 100% (cell-free assay, competition with immobilised ligand; 1 µM).
`CNC(=O)c1cc(Oc2ccc(NC(=O)Nc3ccc(Cl)c(C(F)(F)F)c3)cc2)ccn1` has an inhibition of 23% (enzyme activity, inhibitor; 0.3 µM).
`CCN(CC)CCNC(=O)c1c(C)[nH]c(/C=C2\C(=O)Nc3ccc(F)cc32)c1C` gave a remaining signal of 92.1% (cell-free assay; 0.5 µM).
`C[C@H](NC(=O)c1cnc2n1[C@](C)(Cc1ccc(C#N)cc1)C(=O)N2c1cc(Cl)c(F)c(Cl)c1)C(=O)NC1(c2ccccn2)CC1` has a remaining binding of 100% (cell-free assay, competition with immobilised ligand; 1 µM).
With `COc1cc2ncnc(Nc3ccc(Oc4ccccc4)c(C)c3C)c2cc1OC` the inhibition was 6% (enzyme activity, inhibitor; 1 µM).
`CCCOc1ccc([C@H]2[C@H](C(=O)O)[C@@H](c3ccc4c(c3)OCO4)CN2CC(=O)Nc2c(CC)cccc2CC)cc1` gave a remaining binding of 98% (cell-free assay, competition with immobilised ligand; 1 µM).
With `CC(C)(C)c1nc(-c2cccc(NS(=O)(=O)c3c(F)cccc3F)c2F)c(-c2ccnc(N)n2)s1` the remaining activity was 105% (enzyme activity, inhibitor, radiometric; 1 µM).
With `O=C(Nc1cnn(-c2csc(C(=O)NC3COC3)c2)c1)Nc1ccccc1Cl` the remaining activity was 103% (enzyme activity, inhibitor; 5 µM).
`C[C@@]1(Cc2ccc(C#N)cc2)C(=O)N(c2cc(Cl)cc(Cl)c2)c2ncc(C(=O)NC3(c4nc(C5CCC5)no4)CC3)n21` gave a remaining binding of 100% (cell-free assay, competition with immobilised ligand; 1 µM).
The remaining activity of `CCN(CC)c1ccc(C2=NNC(=O)CC2C)cc1[N+](=O)[O-]` (stereo not drawn) is reported as 115% (enzyme activity, inhibitor; 10 µM).
`Clc1ccc(Nc2nnc(Cc3ccncc3)c3ccccc23)cc1` gave a remaining signal of 100% (cell-free assay; 0.5 µM).
With `Cc1ccc(C(=O)Nc2ccc(CN3CCN(C)CC3)c(C(F)(F)F)c2)cc1C#Cc1cnc2cccnn12` the remaining signal was 0.9% (cell-free assay; 23.5 nM).
`N#CCCc1ccc2c(c1)-c1[nH]c3ccc([N+](=O)[O-])cc3c1CC(=O)N2` gave a remaining signal of 105% (cell-free assay; 0.5 µM).
For `CCCOc1ccc(OC)c(F)c1C(=O)c1ccc(C(=O)N[C@@H]2CNC[C@H]2NC(=O)c2ccc3[nH]ncc3c2)cc1`, the remaining activity was 95% (enzyme activity, inhibitor; 10 µM).
